Tests used:
Colon26 tumors [1] = assay: PET imaging and biodistribution in BALB/c mice bearing Colon26 tumors; assay type: in vivo; details: for time post injection giving the best imaging contrast: PET
Colon26 tumors [2] = assay: In vivo optical fluorescence imaging in BALB/c mice bearing Colon26 tumors; details: for tumor versus skin fluorescence after tumor removal: 1 μmol/kg, 24 h post injection
In short: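 Colon26 cells (1×10⁶ in 50 μL serum-free RPMI) were injected subcutaneously into the right posterior axilla and grown to 4–5 mm. Hair was removed the day before dosing. Mice were imaged under ip ketamine/xylazine with 540/40 nm illumination and a long-pass filter for 667/676 nm emission, and autofluorescence was removed by spectral unmixing. Tumor ROI was 20 mm, mean ± SD of 3 mice. After imaging, the tumor was excised and the skin flap imaged.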

Colon26 cells [3] = assay: PS uptake by Colon26 cells, flow cytometry; assay type: cell-based, mouse; details: 24 h post incubation
In short: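 Colon26 cells were seeded at 0.33 × 10⁶/well and left overnight. Test compound was added at 100, 200, 400 or 800 nM in triplicate at 37°C, with compound-free wells for autofluorescence. Cells were trypsinised, neutralised in cold medium with 2% FCS, spun at 500 g for 5 min at 4°C, and resuspended in cold PBS/2% FCS on ice in the dark. Flow cytometry used Ex 633 nm and Em 730±45 nm, 10,000 events; mean fluorescence of triplicates minus autofluorescence.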

Colon26 cells [4] = assay: In vitro photosensitizing efficacy, MTT assay; assay type: cell-based, mouse; details: 24 h incubation, variable light doses; for in vitro efficacy (PS 4, 12, 23): Colon26, 0.0625 μM
In short: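 Colon26 cells were seeded at 3 × 10³ cells/well in RPMI with 10% FCS and left overnight. Test compound was added for 24 h at 37°C in the dark, then replaced with drug-free complete medium. Cells were irradiated at 0–4 J/cm² at the compound's absorption peak (660–674 nm), 3.2 mW/cm², using an argon-pumped dye laser. After 48 h in the dark, MTT was added for the last 4 h and formazan was dissolved in DMSO. A570 was read. Survival was plotted against light dose; 4 wells, 3 independent repeats.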

[5] = system: human basal cell carcinoma (BCC1) cells; assay: PS uptake, retention and subcellular localization in BCC1 cells; assay type: cell-based; details: for subcellular localization after 30 min incubation / lowering of cellular uptake relative to PS 4: serum-free DMEM; for lowering of cellular uptake relative to PS 4: 30 min, 200 nM PS
In short: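 Subconfluent BCC1 cells grown in DMEM with 10% FCS were washed twice in serum-free DMEM. They were incubated with test compound in DMEM with or without 10% FCS: 30 min serum-free at 0.2 μM or 3.2 μM, or 24 h at 3.2 μM. Cells were washed and imaged at 640X under phase contrast and fluorescence (Ex 410/40, Em 675/750 nm). Redistribution was imaged again after 4 h in compound- and serum-free DMEM.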

STAT3 = assay: Light-mediated photoreaction in BCC1 cells; assay type: cell-based, human; details: 2 h PS, 665 nm, 3 J/cm^2
In short: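 Subconfluent BCC1 cells were incubated 2 h in serum-free DMEM with 2-fold serial dilutions of test compound and then washed. They were irradiated in serum-free medium at 37°C with 665 nm dye-laser light for 9 min and extracted immediately. Cell PS was measured by extract fluorescence (Ex 415, Em 667 nm). RIPA lysates (20 μg) were immunoblotted for STAT3, EGFR, p38 and P-p38 with ECL detection. STAT3 crosslinking was expressed as % monomer converted to dimer form I.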

Colon26 tumors [6] = assay: In vivo PDT efficacy in BALB/c mice bearing Colon26 tumors; details: 1.0 μmol/kg, light 128 J/cm^2, 14 mW/cm^2 at 24 h post injection, 10 mice/group
In short: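 Hair around the subcutaneous tumor was removed. At 4–5 mm diameter, mice received test compound at 1 μmol/kg. At 24 h, unanaesthetised mice restrained in holders were irradiated at 660–674 nm according to compound, with power monitored throughout. Mice were checked daily and volume was calculated as L×W²/2. Cure meant no palpable tumor by day 60–90; mice were euthanised at 400 mm³.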

CCC1=C(C)c2cc3[nH]c(cc4nc(c5c6[nH]c(cc1n2)c(C)c6C(=O)C5)C(CCC(=O)O)[C@@H]4C)c(C)c3C(C)OCc1cccc([124I])c1 (stereo partly drawn) [PS 6]
tumor uptake (PET) (Colon26 tumors [1]; 24, 48 and 72 h post injection): significant tumor uptake
time of maximum tumor uptake post injection (Colon26 tumors [1]; BALB/c mice, Colon26 tumor): 24 h
time post injection giving the best imaging contrast (Colon26 tumors [1]; BALB/c mice, Colon26 tumor): 72 h

CCC1=C(C)c2cc3[nH]c(cc4nc(c5c6[nH]c(cc1n2)c(C)c6C(=O)C5)C(CCC(=O)O)[C@@H]4C)c(C)c3C(C)OCc1cccc(I)c1 (stereo partly drawn) [PS 4, 3-devinyl-3-{1′-(m-iodobenzyoxy)-ethyl} pyropheophoride-a]
tumor versus skin fluorescence after tumor removal (Colon26 tumors [2]): tumor avid
PS uptake by Colon26 cells (rank order) (Colon26 cells [3]): PS 4 ≥ 23 > 12
in vitro efficacy (PS 4, 12, 23) (Colon26 cells [4]): comparable in vitro efficacy
relative PDT efficacy in vitro (PS 1, 4, 7) (Colon26 cells [4]; Colon26, 0.3 μM): most effective
subcellular localization after 30 min incubation [5]: mitochondrial compartment
time post injection giving the best imaging contrast (Colon26 tumors [1]; BALB/c mice, Colon26 tumor): 72 h

CCc1c(C)c2cc3nc(c4c5[nH]c(cc6nc(cc1[nH]2)C(C)=C6C(C)OCc1cccc(I)c1)c(C)c5C(=O)C4)[C@@H](CCC(=O)O)[C@@H]3C (stereo partly drawn) [PS 12, 3-devinyl-3-ethyl-8-{1′-(m-iodobenzyoxy)-ethyl}-pyropheophoride-a]
tumor uptake by fluorescence imaging (Colon26 tumors [2]; 1.0 μmol/kg i.v., 24, 48 and 72 h post-injection, 3 mice/group): lower tumor uptake
PS uptake by Colon26 cells (rank order) (Colon26 cells [3]): PS 4 ≥ 23 > 12
in vitro efficacy (PS 4, 12, 23) (Colon26 cells [4]): comparable in vitro efficacy

CC[C@H]1c2cc3[nH]c4c(c5nc(cc6[nH]c(cc(n2)[C@@H]1C)c(C(C)OCc1cccc(I)c1)c6C)C(C)=C5CCC(=O)O)CC(=O)c4c3C (stereo partly drawn) [PS 23, 3-deacetyl-3-(1′-m-iodobenzyloxyethyl)-7,8-dihydrophylloerythrin]
tumor versus skin fluorescence after tumor removal (Colon26 tumors [2]): tumor avid
PS uptake by Colon26 cells (rank order) (Colon26 cells [3]): PS 4 ≥ 23 > 12
in vitro efficacy (PS 4, 12, 23) (Colon26 cells [4]): comparable in vitro efficacy
lowering of cellular uptake relative to PS 4 [5]: 2 fold

CC[C@H]1c2cc3[nH]c4c(c5nc(cc6[nH]c(cc(n2)[C@@H]1C)c(C(C)OCc1cccc([124I])c1)c6C)C(C)=C5CCC(=O)O)CC(=O)c4c3C (stereo partly drawn) [PS 27]
time post injection giving the best imaging contrast (Colon26 tumors [1]; BALB/c mice, Colon26 tumor): 72 h

Peglate 3-devinyl-3-{1′-(m-iodobenzyoxy)ethyl}pyropheophoride-a [PS 7]
photoreaction quantifiable by the biochemical markers (STAT3): ineffective
cellular uptake in presence of serum proteins versus serum-free ([5]; 3.2 μM, 24 h, 10% fetal calf serum): several-fold higher
subcellular localization after 24 h incubation ([5]; 3.2 μM, regardless of the incubation conditions): endosomal/lysosomal compartment
lowering of cellular uptake relative to PS 4 [5]: > 100 fold
tumor cure (tumor-free on day 60), first series (Fig. 7A) (Colon26 tumors [6]): ineffective

CCC1=C(C)c2cc3[nH]c(cc4nc(c5c6[nH]c(cc1n2)c(C)c6C(=O)C5)C(CCC(=O)OC)[C@@H]4C)c(C)c3C(C)OCc1cccc(I)c1 (stereo partly drawn) [PS 1, Methyl 3-devinyl-3-{1′-(m-iodobenzyoxy)-ethyl}pyropheophoride-a]
photoreaction quantifiable by the biochemical markers (STAT3): ineffective
subcellular localization after subsequent 4 h incubation in PS-free medium ([5]; 3.2 μM PS 1 or 0.2 μM PS 4): lysosomal compartment
lowering of cellular uptake relative to PS 4 [5]: > 100 fold
fluorescence (uptake) in presence of 10% fetal calf serum ([5]; data not shown): ~ 5 fold lower
subcellular localization after 30 min incubation [5]: mitochondrial compartment

— article PMC3188669 (Journal of medicinal chemistry, 2011)
